# Assay outcomes (PubChem BioAssay)
# Cneo AK release: Cryptococcus neoformans lysis via adenylate kinase release; lysis activity, % at 15 µM; 0.2% of 360,000 active; C. neoformans lysis, adenylate kinase release luminescence, 4 h; normalised: neutral wells 0, clomiphene wells 100;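 active = mean lysis activity across replicates of at least 80%, whatever share of replicates individually reach that level; inactive = mean lysis activity below 80%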
#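 Assay system: C. neoformans cells. Amount: yeast cell density of 5 × 10^6 cells/mL. Technique: AK luminescence. Buffer or medium: YPD. Times: static 4 h at 37 °C with compound, 1 h detection. Dosing: single-point compound dose. Read-out: lysis from increased AK signal.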
# Mot1-301 SUMO: inhibitors of SUMOylation pathway: yeast Mot1-301 growth rescue. S. cerevisiae Mot1-301 growth rescue, ATP luminescence, 38.5C; percent above DMSO median, 100 means doubled. growth rescue, % at 18.8 µM. 1% of 320,000 active;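 active = every valid replicate shows activation above 250% relative to neutral control wells; inactive = the rest, any valid replicate at or below 250%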;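 also: OY570 slx delta 5 strain wells were the positive control but not used for scaling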
# C2C12 statin: protects C2C12 myotubes from simvastatin toxicity | ATP luminescence, 48 h; scaled: DMSO 0, geranylgeraniol control 100 | rescue of ATP level, % at 7.49 µM | 0.78% of 330,000 active | AID 602340;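 active = mean ATP rescue above about 67%, or every replicate alone reaching that limit, limit read from the data, passing the limit was not always enough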;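 also: myotubes were challenged with 10 µM simvastatin during compound exposure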
# Efflux pump mplx: inhibitors of Candida antifungal efflux pumps expressed in yeast | S. cerevisiae Candida pump triplex, Nile Red efflux | 0.44% of 330,000 active | inhibition, % at 10 µM;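 active = plate passing quality check with inhibition over a set limit, or well fluorescence over plate mean plus 4 SD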;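 also: Nile Red retained in pooled yeast measured as flow cytometry median fluorescence; 0% = buffer negative control and 100% = Enniatin B positive control; higher means more Nile Red kept so more efflux inhibition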
# Mot1 SUMO dose: yeast SUMO pathway inhibition in dose response | shares compounds with Mot1-301 SUMO | S. cerevisiae Mot1-301 galactose growth, ATP luminescence, 24 h; -100 = growth of slx-deleted rescue strain | growth activity, percent, % at 42 µM | 2,300 tested, under 10 active | AID 493004;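 active = Signal drops as the depositor expects, and the fitted half-maximal dose is no more than ten times the top valid tested dose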;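 also: more negative values mean stronger growth rescue toward the control strain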
# Active calls of the source: *; . = no result given; + = active, no number. Most compounds without a hit are left out; they make up all but 1.8% or so of the library.
SMILES,Cneo AK release,Mot1-301 SUMO,C2C12 statin,Efflux pump mplx,Mot1 SUMO dose
Cc1ccc(S(=O)(=O)NC2CCCCCCC2)cc1,4,454*,12,0,1
CC1CC(C)(C)NC(=S)N1CC(=O)NCc1ccc(F)cc1 (centres undefined),.,835*,.,0,0
O=S(=O)(Nc1ccc(Cl)cn1)c1cccc(S(=O)(=O)c2ccccc2)c1,.,9,.,0,.
Cc1ccc(S(=O)(=O)NCCC(=O)Nc2nccs2)cc1,.,-13,.,0,.
Cc1nc2sc(C(c3cccc(F)c3)N3CCC(O)CC3)c(O)n2n1 (centres undefined),0,-13,.,0,.
COc1ccc(OC)c(S(=O)(=O)N2CCC(C(=O)Nc3cccc(C)c3)CC2)c1,.,-16,.,0,.
O=C1CC(c2cccc(Br)c2)C2=C(COC2=O)N1 (centres undefined),.,386*,.,0,1
CCCCCCCCc1nc(SCC(C)=O)n[nH]1,.,699*,.,0,-1
C[C@@H]1CN([C@@H](C)CO)C(=O)c2cc(NC(=O)Cc3ccccc3)ccc2O[C@@H](C)CCCCO[C@H]1CN(C)C(=O)c1ccncc1,-1,.,6,.,.
C[C@H](CO)N1C[C@H](C)[C@H](CN(C)Cc2ccc(Oc3ccccc3)cc2)Oc2c(NC(=O)C3CCOCC3)cccc2C1=O,-3,.,8,.,.
O=C(/C=C/c1ccc(Cl)c([N+](=O)[O-])c1)Nc1ccc(NC(=O)c2ccco2)cc1,.,.,-9,.,.
Cc1ccc(S(=O)(=O)N(C)CC(=O)O/N=C(\N)c2cccc([N+](=O)[O-])c2)cc1,0,1,-38,0,.
O=C(C1CC1)N1CCc2cc(S(=O)(=O)NCc3ccccc3)ccc21,0,-4,-4,0,.
Cc1c(NC(C)c2cc(Cl)ccc2O)c(=O)n(-c2ccccc2)n1C (centres undefined),5,455*,4,0,1
O=C(Nc1ccccn1)c1ccc(CN(c2ccccc2)S(=O)(=O)c2ccccc2)cc1,1,505*,13,0,0
CC(Nc1n[nH]c(=O)[nH]c1=O)C(=O)N/N=C/c1ccccc1 (centres undefined),.,3,3,0,.
O=C(COc1ncnc2ccccc12)N1CCN(S(=O)(=O)c2ccccc2)CC1,-2,43,.,0,.
Oc1ccc(CN2CCCCC2)nc1-c1ccccc1,-1,7,16,0,.
CN1CCN(c2ccc(NC(=S)NC(=O)c3cccc4ccccc34)cc2)CC1,9,-3,7,0,.
CSc1cc(C)c(OCC(=O)Nc2c(C)nn(C)c2C)c(C)c1,-1,385*,-28,-4,0
CCCCn1c(N)c(N(Cc2ccccc2OC)C(=O)c2c(CC)noc2C)c(=O)[nH]c1=O,0,395*,.,0,1
OCCN1CCN(CC/C=C2/c3ccccc3CSc3ccccc32)CC1,0,80,21,0,.
O=C(NN=C1CCCCCC1)C(=O)Nc1cccc(Br)c1,4,15,.,0,.
COc1ccc(NC2CCCN(C(=O)c3csc(C)n3)C2)cc1 (centres undefined),3,774*,2,0,2
Cc1cc(C(=O)Nc2ccc(Cl)cc2)on1,1,9,9,0,.
SMILES,Cneo AK release,Mot1-301 SUMO,C2C12 statin,Efflux pump mplx,Mot1 SUMO dose
COCCn1c(=O)[nH]c(=O)c2cc(C(=O)c3cc(Cl)ccc3O)cnc21,.,838*,.,0,0
Cc1cc(C(=O)NNC(=O)c2ccc(C)s2)c(C)o1,1,476*,4,0,0
NC(=O)c1nsc(C(=O)N(Cc2ccc(F)cc2)C(C(=O)NC2CCCC2)c2ccco2)c1N (centres undefined),0,876*,16,0,0
O=C1c2cc(N3CCCC3)c([N+](=O)[O-])cc2C(=O)N1c1ccccc1,-3,377*,6,0,1
COc1ccc2[nH]cc(C(=O)C(=O)N3CCCCC3)c2c1,5,695*,2,0,0
COc1ccc(CN(C)C[C@H]2Oc3ccc(NS(=O)(=O)c4ccccc4)cc3CC(=O)N([C@H](C)CO)C[C@H]2C)cc1,0,.,35,.,.
Cc1ccccc1C(=O)N1CCCC(CCC(=O)N2CCN(c3ccccn3)CC2)C1 (centres undefined),1,4,2,0,.
COc1cc2c(=O)n(CCC(=O)NCC3CCCO3)c(=O)n(CC(=O)Nc3ccccc3C)c2cc1OC (centres undefined),1,444*,-7,0,0
Cc1cccc(-c2nnc(SCC#N)n2C)c1,-2,-13,9,0,.
Cc1ccccc1C(=O)NCCN1CCOCC1,.,-3,.,0,.
O=C(N[C@@H]1C=C[C@@H](CC(=O)N2CCN(c3ccccc3)CC2)O[C@H]1CO)c1ccncc1,7,.,3,.,.
COc1ccc(Br)cc1S(=O)(=O)Nc1ncccc1C,.,-6,.,0,.
COc1ccc(NC2CCCN(C(=O)CCc3scnc3C)C2)cc1 (centres undefined),-1,439*,-1,0,0
CCOc1ccc(S(=O)(=O)NCCC(=O)OCC(=O)c2ccc[nH]2)cc1,.,-6,.,0,.
CC(C)C(O)(C(=O)NNc1ccccc1)C(C)C,1,583*,13,0,1
Cc1[nH]nc2c1C(c1cccs1)C1=C(CC(C)(C)CC1=O)N2 (centres undefined),.,662*,.,0,0
C[C@@H]1CN([C@@H](C)CO)C(=O)c2cc(NC(=O)Nc3cccc4ccccc34)ccc2O[C@@H](C)CCCCO[C@H]1CN(C)C(=O)Nc1ccc2c(c1)OCO2,0,.,-7,.,.
CCNC(=S)NNC(=O)c1cc(C2CC2)nc2ccccc12,-2,19,-5,-1,.
CNS(=O)(=O)c1cccc(C(=O)OCC(=O)Nc2ccc(OC)cc2[N+](=O)[O-])c1,2,810*,-2,0,0
CC1CCCC(N2C(=O)NC(NC(=O)c3ccco3)(C(F)(F)F)C2=O)C1C (centres undefined),-1,510*,-5,0,-1
CCOC(=O)c1ccccc1NC(=O)CSc1ccc(-c2ccccn2)nn1,-2,783*,.,0,0
N#Cc1cc2c(nc1SCc1cccnc1)CCC2,-7,+,10,0,0
COc1ccc(C2=NO[C@@](CC(=O)O)(C(=O)Nc3ccc4c(c3)OCCO4)C2)cc1,1,-2,-1,0,.
CCC(=O)N1CCN(c2ccc(NC(=O)c3ccco3)cc2)CC1,0,-4,95*,0,.
CCCc1ccc(S(=O)(=O)NCCc2ccncc2)cc1,-2,541*,.,0,0
SMILES,Cneo AK release,Mot1-301 SUMO,C2C12 statin,Efflux pump mplx,Mot1 SUMO dose
CCc1ccc(N2C(=O)CC(N3CCC(C(=O)OC)CC3)C2=O)cc1 (centres undefined),-2,491*,4,0,-1
O=c1cc(-c2ccccc2)nc(N2CCN(Cc3ccccc3)CC2)[nH]1,-1,479*,13,0,0
CCCNC(=O)N(C)C[C@@H]1Oc2ncc(C#CC3CCCCC3)cc2C(=O)N([C@@H](C)CO)C[C@@H]1C,-1,.,-4,.,.
Cc1cc(=O)n2[nH]c(-c3cccnc3)nc2n1,.,8,.,0,.
OC(c1ccccc1)(C1CCCCC1)C(CN1CCOCC1)c1ccccc1 (centres undefined),2,460*,33,0,0
CN(C(=O)CSc1nc(-c2ccccc2)c(-c2ccccc2)o1)C1CCS(=O)(=O)C1 (centres undefined),0,543*,-3,0,1
